E coli WT exp – blocks growth of wild type E. coli BW25113; 98,000 compounds, 0.15% hits; growth inhibition, % at 100 µM; AID 710; OD600 absorbance;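 active = growth inhibition above about 50% at one test dose, limit read from the data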;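 note: growth measured after 20 h incubation at 37 °C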
tolC growth inh – E. coli tolC mutant growth inhibition; E. coli BW25113 tolC mutant growth, OD615; growth inhibition, % at 10 µM (by protocol); 65,000 compounds, 2.2% hits;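 active = growth inhibition at or above a cutoff equal to the mean over every tested compound plus 3 SD, cut at about 60% in these data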;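 note: growth measured after 20 h incubation at 37 °C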
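Test system: tolC-deleted E. coli BW25113 | Medium: LB with kanamycin 50 µg/mL | Compound dosing: Single concentration, 10 µM final per compound | Schedule: 37 °C, 20 h exposure | Measured by: OD at 615 nm | Evaluation: Percent growth inhibition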
M1 agonist – M1 muscarinic receptor agonism; CHO-M1 cells, Fluo-4 calcium fluorescence, agonist mode; active compounds read high; B-score at 10 µM; 64,000 compounds, 3% hits;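 active = fluorescence rise, raw or as B-score row- and column-corrected plate score, outside the 99.7% band of its plate's samples, either direction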
M1 antagonist – M1 muscarinic receptor (rat) antagonism; CHO-M1 cells, Fluo-4 calcium, ACh EC80 antagonist mode; active compounds read low; B-score at 10 µM; 64,000 compounds, 3.4% hits;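 active = calcium fluorescence response, raw or row-and-column corrected B-score, differing from the plate sample mean either way at a set confidence level, mostly lower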
BAP1 inh – inhibitors of human BAP1 deubiquitinase; Q92560; recombinant BAP1, Ub-AMC hydrolysis fluorescence kinetic; active compounds read low; calls only at 20 µM; 72,000 compounds, 0.48% hits;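 active = activity remaining at or below 50% of control, provided the compound also passes the data quality filters; inactive = the rest, including low values that fail the filters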;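 note: 100% = DMSO wells rate and 0% = substrate alone blank rate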
Target sequence (Q92560 whole entry, looked up): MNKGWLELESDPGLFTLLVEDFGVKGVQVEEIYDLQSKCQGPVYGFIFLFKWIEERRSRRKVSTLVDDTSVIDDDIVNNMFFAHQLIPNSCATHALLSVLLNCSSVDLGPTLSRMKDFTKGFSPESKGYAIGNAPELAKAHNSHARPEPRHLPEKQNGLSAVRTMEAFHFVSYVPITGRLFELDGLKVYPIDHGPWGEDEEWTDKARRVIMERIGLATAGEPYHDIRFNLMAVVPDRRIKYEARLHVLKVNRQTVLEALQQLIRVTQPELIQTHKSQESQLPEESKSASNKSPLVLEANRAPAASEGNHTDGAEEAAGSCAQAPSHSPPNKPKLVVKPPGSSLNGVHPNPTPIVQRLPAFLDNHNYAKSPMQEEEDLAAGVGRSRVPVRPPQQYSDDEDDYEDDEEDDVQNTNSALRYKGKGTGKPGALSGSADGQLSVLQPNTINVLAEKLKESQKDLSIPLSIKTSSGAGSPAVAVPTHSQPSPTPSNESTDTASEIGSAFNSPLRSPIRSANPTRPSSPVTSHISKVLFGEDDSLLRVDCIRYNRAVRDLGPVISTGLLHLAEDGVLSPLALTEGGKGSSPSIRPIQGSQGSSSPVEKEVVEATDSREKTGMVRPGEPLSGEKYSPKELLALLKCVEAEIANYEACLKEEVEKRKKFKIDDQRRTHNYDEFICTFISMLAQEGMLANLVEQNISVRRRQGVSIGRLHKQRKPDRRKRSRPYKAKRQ
Hsp90 inh – displaces geldanamycin probe from tumor Hsp90. AID 429. NCI-N417 lysate Hsp90, Cy3B-geldanamycin FP displacement. 64,000 compounds, 0.35% hits. inhibition, % at 30 µM;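 active = inhibition above 50%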;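 note: 0% = tracer plus lysate wells and 100% = tracer alone without lysate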
An asterisk follows results filed as active. This is a sample that favours compounds with a hit; in the whole collection about 5.1% have one here.

CCOC(=O)N1CCN(S(=O)(=O)c2cc(Cl)ccc2Cl)CC1 was read as E coli WT exp 4.0, tolC growth inh -4.6, M1 agonist -0.741, M1 antagonist 0.95*, BAP1 inh inactive and Hsp90 inh -8.6.
`CCOC(=O)c1ccc([N+](=O)[O-])o1` gave BAP1 inh inactive.
`COc1ccc(C(=O)NNC(=S)NC(=O)c2ccco2)cc1` gave E coli WT exp 80.0*.
COc1ccccc1-c1nnc(SC/C(O)=C(\C#N)c2nc3ccccc3[nH]2)n1C1CCCCC1 was read as tolC growth inh 71.4*, M1 agonist 0.105, M1 antagonist -0.319, BAP1 inh inactive and Hsp90 inh -3.8.
Screening O=C(Nc1cccc(-c2nnc(-c3ccccc3)o2)c1)c1ccc(Br)o1 returned E coli WT exp -12.0, tolC growth inh 84.4*, M1 agonist 1.04, M1 antagonist 0.0178 and Hsp90 inh -3.9.
`Cc1ccc(NC(=O)Nc2cccs2)cc1` gave E coli WT exp 7.0, tolC growth inh -3.0, M1 agonist 1.65, M1 antagonist -0.55, BAP1 inh inactive and Hsp90 inh -0.8.
CCc1c(C(=O)Nc2ncn(Cc3cccc(C)c3)n2)csc1C was read as E coli WT exp 9.0, tolC growth inh 62.4*, M1 agonist 0.0232, M1 antagonist -0.251, BAP1 inh inactive and Hsp90 inh -0.8.
Screening O=C1c2ccccc2C(=Nc2ccc(Br)cc2)C1c1ccccc1 (stereo not given) returned BAP1 inh inactive.
For CC(C(=O)NC1CCCC1)N(Cc1ccco1)C(=O)c1snc(C(=O)NC2CCCC2)c1N (stereo not given) the results were E coli WT exp -6.0, tolC growth inh 15.9, M1 agonist -0.547, M1 antagonist -0.871 and Hsp90 inh -3.1.
COc1ccc(-c2nnc3ccc(SCC(=O)N4CCN(c5ccccc5)CC4)nn23)cc1 was read as tolC growth inh 8.8, M1 agonist 4.44*, M1 antagonist -0.399, BAP1 inh inactive and Hsp90 inh -0.4.
`N#CC(C(=O)NC1CCCCC1)c1nc2ccccc2nc1N1CCOCC1` (stereo not given) gave M1 agonist 84.1*, M1 antagonist 1.65, BAP1 inh inactive and Hsp90 inh 2.5.
For Oc1ccc(CNc2ccccc2)c2cccnc12 the results were E coli WT exp 3.0, tolC growth inh -4.6, M1 agonist 0.105, M1 antagonist -0.336, BAP1 inh inactive and Hsp90 inh 4.0.
Screening CC(=O)c1ccc(NC(=O)Nc2ncn(Cc3cccc(C)c3)n2)cc1 returned E coli WT exp -13.0, tolC growth inh -3.3, M1 agonist -0.0975, M1 antagonist -0.0671, BAP1 inh inactive and Hsp90 inh -2.7.
Screening CCC1CCCCN1S(=O)(=O)c1ccc(C(=O)Nc2nnc(-c3cccs3)o2)cc1 (stereo not given) returned E coli WT exp 8.0, tolC growth inh 99.4*, M1 agonist -1.44, M1 antagonist 0.152, BAP1 inh inactive and Hsp90 inh -2.0.
CCCCSc1nc2c(cnn2-c2ccc(Cl)cc2)c(=O)[nH]1 was read as E coli WT exp -7.0, tolC growth inh -25.5, M1 agonist 5.62*, M1 antagonist 0.247, BAP1 inh inactive and Hsp90 inh 0.4.
`O=C(NC12CC3CC(CC(C3)C1)C2)c1ccccc1O` gave E coli WT exp -3.0, tolC growth inh 62.5*, M1 agonist 0.964, M1 antagonist -0.696, BAP1 inh inactive and Hsp90 inh -1.6.
For O=C(Cn1cnc2scc(-c3ccccc3)c2c1=O)N1CCOCC1 the results were E coli WT exp 3.0, tolC growth inh -4.8, M1 agonist -0.336, M1 antagonist 0.233, BAP1 inh inactive and Hsp90 inh -4.1.
`O=c1oc2c(CN3CCCCCC3)c(O)ccc2cc1-c1nc2ccccc2[nH]1` gave tolC growth inh 28.6, M1 agonist 248*, M1 antagonist -17.2*, BAP1 inh inactive and Hsp90 inh 4.9.
`COc1ccc(-n2c(SCC(N)=O)nc3sc4c(c3c2=O)CCN(C)C4)cc1` gave E coli WT exp 8.0, tolC growth inh 11.1, M1 agonist -1.12, M1 antagonist 0.509, BAP1 inh inactive and Hsp90 inh -10.3.
Screening CN(C)CCCN1C(=O)C(=O)/C(=C(/O)c2ccc(OCc3ccccc3)cc2)C1c1cccnc1 (stereo not given) returned tolC growth inh -13.1, M1 agonist 0.0118, M1 antagonist -0.465, BAP1 inh inactive and Hsp90 inh 77.6*.
Screening CCCCOC(=O)c1[nH]c2c(c1C)C(=O)CC(c1cc(OC)c(OC)c(OC)c1)C2 (stereo not given) returned E coli WT exp 0.0, tolC growth inh 10.2, M1 agonist -0.00289, M1 antagonist -0.507, BAP1 inh inactive and Hsp90 inh -2.5.
CCCc1cc(-c2[nH]ncc2-c2ccc3c(c2)OCCCO3)c(O)cc1OC was read as E coli WT exp 13.0.
For COc1ccccc1N1CCN(C(=O)COc2ccc(C)cc2Br)CC1 the results were E coli WT exp -9.0, tolC growth inh 69.5*, M1 agonist -0.122, M1 antagonist 0.0514, BAP1 inh inactive and Hsp90 inh -3.0.
For CCn1cc(C(=O)N[C@H](C)c2ccccc2)c(=O)c2cc(F)c(N3CCN(C)CC3)cc21 the results were E coli WT exp 1.0.
For O=C1c2cccc3cccc(c23)C(=O)N1CC1CCN(CC(O)COCC2COc3ccccc3O2)CC1 (stereo not given) the results were BAP1 inh inactive.
Screening COc1ccc2oc(=O)c(-c3csc(Nc4ccccc4F)n3)cc2c1 returned BAP1 inh inactive.
`CC(C)Sc1nc(NCc2ccco2)c2c3c(sc2n1)COC(C)(C)C3` gave E coli WT exp 3.0, tolC growth inh 64.6*, M1 agonist -0.00309 and M1 antagonist 0.795.
Screening CC(C)c1ccc(O)c(NC(=O)c2ncn[nH]2)c1 returned E coli WT exp 2.0, tolC growth inh -1.6, M1 agonist 0.204, M1 antagonist 2.26*, BAP1 inh inactive and Hsp90 inh 4.6.
Screening Cc1ccc(S(=O)(=O)Cn2nnnc2CN2CCCC3(CCCCC3)C2)cc1 returned E coli WT exp -13.0, tolC growth inh 75.9*, M1 agonist -0.0442, M1 antagonist -0.225, BAP1 inh inactive and Hsp90 inh -0.3.
For O=C(NCCC1=CCCCC1)C1CCN(c2nc3ccccc3o2)CC1 the results were E coli WT exp -11.0.
CSCC[C@H](NC(=O)OC(C)(C)C)c1nnc(SCC(=O)Nc2c(C)cccc2C)o1 was read as E coli WT exp 8.0, tolC growth inh -7.8, M1 agonist 1, M1 antagonist 2.04*, BAP1 inh inactive and Hsp90 inh -2.3.

Assay outcomes from PubChem.
